Here are results for 1 compound from ChEMBL document CHEMBL2176894, “Cyanobacterial peptides as a prototype for the design of potent β-secretase inhibitors and the development of selective chemical probes for other aspartic proteases” (J Med Chem, 2012).

Activity calls are given as the source filed them. No cut-off for these calls is given here.

The test system of one series is Nucleic Acid. The series can be described thus: Ratio of drug level in CF1 mouse brain to IC50 for inhibition of BACE1-mediated Abeta40/Abeta42 production in CHO 2B7 cells expressing wild type APP695. It is filed as cell-based. A digest of the protocol:
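CF-1 mice (8 weeks, 25−35 g) received 30 mg/kg i.p. in 5% DMSO/15% Solutol HS 15/10% EtOH/65% water and were killed 3 h post-dose. Cerebellum and cortex were homogenized in acetonitrile (1:10 w:v) with internal standard and quantified by HPLC-MS (MRM, negative ion). The cellular reference was CHO 2B7 (APP695 wt): 16 h treatment, 1% DMSO, secreted Aβ40/Aβ42 sandwich ELISA.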

For the next series, the system named is Brain. Nature of the series: Drug concentration in CF1 mouse brain at 30 mg/kg, ip measured 3 hrs post dose by HPLC-MS method relative to compound plasma concentration. It is filed as ADME, organism-based. Further details: dose 30 mg/kg, route intraperitoneal. An outline of the steps:
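CF-1 mice, 8 weeks old, 25−35 g, given 30 mg/kg i.p. in 5% DMSO/15% Solutol HS 15/10% EtOH/65% water; killed 3 h post-dose. Cerebellum and cortex homogenized in acetonitrile (1:10 w:v) containing internal standard, then re-extracted. Plasma was taken by cardiac puncture into K-EDTA. Levels were measured by HPLC-MS (MRM, negative ionization) and interpolated from a calibration curve.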

Another series concerns Mus musculus. Nature of the series: Reduction in […] in CF1 mouse at 30 mg/kg, ip measured 3 hrs post dose by sandwich ELISA. More on the design: dose 30 mg/kg. It is filed as functional, organism-based. A general note: An ELISA detects its analyte on a solid surface through an enzyme-linked reagent.
A short description of series [1]: Drug metabolism in human H4 cells lysates assessed as ester hydrolysis mediated formation of metabolites by HPLC-MS method. Format: ADME, cell-based, Lysate. An outline of the steps: (§1)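 H4 whole-cell lysate was diluted to 1 mg/mL protein in 0.1 M phosphate buffer, pH 7.4. Parent and acid hydrolysis product were extracted with EtOAc with internal standard. Quantitation was by HPLC-MS MRM against a calibration curve; n = 2.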

In series [2] the test system is Serum. The series can be described thus: Drug metabolism in mouse serum assessed as ester hydrolysis mediated formation of metabolites by HPLC-MS method. Format: ADME, cell-free. An outline of the steps: (§2)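 Compound (10 μL of 25 μg/mL) was incubated with 100 μL mouse serum at 37 °C for 0, 1, 2, 4, 8, 12 and 24 h. The reaction was quenched with EtOAc plus internal standard, shaken 5 min, centrifuged at 16000g, and the organic layer dried and taken up in MeOH. Parent and ester-hydrolysis acid were quantified by HPLC-MS MRM interpolation; n = 2.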

A short description of series [3]: Permeability at 10 uM at pH 7.4 by PAMPA method. Format: ADME. As to conditions: read-out: permeability. An outline of the steps:
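Filters were coated with BBB-1 lipid, with brain sink buffer in the acceptor. Plates were incubated 4 h at room temperature, humidified. Absorbance was read at 250−350 nm and Pe calculated. Triplicate; mean ± SD.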
A general note: The PAMPA barrier holds no transporters, so it reflects passive diffusion.

Series [4] can be described thus: Permeability at 10 uM at pH 5.0 by PAMPA method. Format: ADME. As to conditions: read-out: permeability.
Series [5] in a line: Stability in human H4 cells lysates by HPLC-MS method. Format: ADME, cell-based, Lysate. A digest of the protocol:
as §1

Series [6] has as its system Serum. The series can be described thus: Stability in mouse serum by HPLC-MS method. Format: ADME, cell-free. An outline of the steps: as §2
In series [7] the target is Gamma-secretase (Homo sapiens) (UniProt Q96BI3+Q9NZ42+Q8WW43+P49768+Q92542+P49810). Nature of the series: Inhibition of gamma secretase expressed in human H4 cells expressing BRI-C99 fusion protein assessed as C99 fragment accumulation fragment at 10 uM incubated for 16 hrs in by immunoblot. It is filed as cell-based. A digest of the protocol: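 H4 cells overexpressing Bri-C99 (400000/well) were kept in Opti-MEM with 1% serum and treated 16 h with test compound (10 μM), LY411575 (100 nM) or BACE1 inhibitor IV (1 μM). Cells were lysed in TBS/1% Triton X-100 and run on a 12% bis-tris gel. Blots were probed with CT-20 antibody for furin-generated C99 and read on an infrared imager.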
(In general: A western blot detects proteins with antibodies after separation by electrophoresis.)

Another series has as its system H4. The series can be described thus: Inhibition of Alpha secretase expressed in human H4 cells assessed as reduction in C83 levels at 10 uM incubated for 16 hrs by immunoblot. Format: cell-based. A digest of the protocol:
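H4 cells (3 × 10⁵/well) adhered 4−6 h in DMEM/10% FCS at 37 °C, then were switched to serum-free Ultraculture containing compound at 10 μM final for 16 h. Cells were lysed in NP40/deoxycholate buffer, and protein was equalized by BCA. Lysates were run on 10−20% tricine gels and immunoblotted with antibody to the APP C-terminal 20 residues (1:2000); C99 and C83 were imaged on an infrared system.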

Series [8] addresses T1, Beta-secretase 1 (Homo sapiens, UniProt P56817). Nature of the series: Inhibition of BACE1 expressed in human H4 cells assessed as reduction in CTF levels at 10 uM incubated for 16 hrs by immunoblot. Format: cell-based.
For a further series, the target named is T2, Cathepsin E (Homo sapiens, UniProt P14091).
T2 sequence (P14091 whole entry): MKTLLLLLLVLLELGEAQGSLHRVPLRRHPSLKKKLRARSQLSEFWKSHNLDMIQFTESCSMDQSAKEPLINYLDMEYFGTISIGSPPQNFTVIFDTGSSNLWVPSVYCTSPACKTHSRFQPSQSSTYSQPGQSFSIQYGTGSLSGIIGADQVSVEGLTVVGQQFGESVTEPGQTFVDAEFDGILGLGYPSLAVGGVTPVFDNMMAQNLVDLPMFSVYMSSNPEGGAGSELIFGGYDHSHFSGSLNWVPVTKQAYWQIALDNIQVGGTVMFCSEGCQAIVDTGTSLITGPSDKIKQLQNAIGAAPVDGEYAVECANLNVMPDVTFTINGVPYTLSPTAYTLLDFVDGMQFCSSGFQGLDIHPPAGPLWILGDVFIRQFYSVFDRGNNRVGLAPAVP
The series can be described thus: Inhibition of cathepsin E by fluorescence assay.

The next series has as its target Cathepsin D (Homo sapiens, UniProt P07339). The series can be described thus: Inhibition of cathepsin D by fluorescence assay.
Series [9] addresses T1, Beta-secretase 1. Nature of the series: Inhibition of BACE1 by fluorescence assay.
In series [10] the target is T1, Beta-secretase 1. The series can be described thus: Inhibition of BACE1 expressed in CHO 2B7 cells expressing wild type APP695 assessed as reduction in Abeta40/Abeta42 levels incubated for 16 hrs by sandwich ELISA. It is filed as cell-based.
For series [11], the target named is T1, Beta-secretase 1. As to conditions: H4, at 10 µM.

T1 sequence (P56817 whole entry): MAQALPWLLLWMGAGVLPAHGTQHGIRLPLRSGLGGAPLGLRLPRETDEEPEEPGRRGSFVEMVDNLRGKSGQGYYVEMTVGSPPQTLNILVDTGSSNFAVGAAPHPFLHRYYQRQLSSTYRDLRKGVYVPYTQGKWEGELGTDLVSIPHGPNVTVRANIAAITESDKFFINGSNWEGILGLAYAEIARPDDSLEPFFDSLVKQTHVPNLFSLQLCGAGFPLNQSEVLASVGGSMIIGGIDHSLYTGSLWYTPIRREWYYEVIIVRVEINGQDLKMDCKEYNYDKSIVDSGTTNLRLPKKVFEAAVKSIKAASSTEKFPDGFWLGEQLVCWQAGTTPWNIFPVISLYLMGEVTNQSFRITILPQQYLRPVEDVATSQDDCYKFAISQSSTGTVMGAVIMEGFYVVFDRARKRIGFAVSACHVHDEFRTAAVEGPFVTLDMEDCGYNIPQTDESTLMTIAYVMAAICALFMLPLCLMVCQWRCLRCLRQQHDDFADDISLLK
Cathepsin D, sequence (P07339 65-162 limits assumed): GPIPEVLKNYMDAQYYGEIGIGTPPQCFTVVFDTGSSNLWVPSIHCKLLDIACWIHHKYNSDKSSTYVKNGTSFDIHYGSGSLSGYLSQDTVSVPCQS
Cathepsin D, sequence (P07339 169-412 limits assumed): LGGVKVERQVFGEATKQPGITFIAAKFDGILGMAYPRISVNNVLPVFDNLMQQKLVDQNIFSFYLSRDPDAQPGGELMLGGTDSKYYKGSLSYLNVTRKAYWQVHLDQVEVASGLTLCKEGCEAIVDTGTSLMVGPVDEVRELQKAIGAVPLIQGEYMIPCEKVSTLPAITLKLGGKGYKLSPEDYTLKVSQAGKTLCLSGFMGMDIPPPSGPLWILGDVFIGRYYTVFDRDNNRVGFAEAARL

Turning to `COC(=O)[C@@H]1CCCN1C(=O)[C@@H](Cc1ccccc1)N(C)C(=O)[C@H](C)NC(=O)[C@H](CC(C)C)NC(=O)C[C@H](O)[C@H](Cc1ccccc1)NC(=O)c1cc(NS(C)(=O)=O)cc(C(=O)N[C@H](C)c2ccccc2)c1`, the Ratio in the series with Nucleic Acid was found to be 3. Further, the Drug uptake with Brain worked out at 2.5%. The outcome in the series on Mus musculus was inactive. The Drug metabolism result (in series [1]; in the series on Serum [2]) was “Active” in each case. In addition, the Papp at 10 µM was determined as 8.58 ×10⁻⁶ cm/s in series [3] and 10.7 ×10⁻⁶ cm/s in [4]. Also, the Stability entry (in series [5]; in the series on Serum [6]) was “Stable” each time. Further, the inhibition entry (in [7]; with H4) was “inactive” each time. Also, the inhibition entry on Beta-secretase 1 [8] and at Beta-secretase 1 [11] was “Active” throughout. For the same compound, the IC50 (in general, the midpoint of a concentration-inhibition curve) was found to be 210 nM on Cathepsin E, 11.3 nM against Cathepsin D, 128 nM at Beta-secretase 1 [9] and 100 nM at Beta-secretase 1 [10].
